Laboratory results: ChEMBL document CHEMBL4340521, “Subtle modifications to a thieno[2,3-d]pyrimidine scaffold yield negative allosteric modulators and agonists of the dopamine D2 receptor” (Eur J Med Chem, 2019)
Active and inactive are the calls of the source. The rule behind the calls is not given here.

What was measured:
[1] = target: T1, D(2) dopamine receptor (Homo sapiens, UniProt P14416); test: (§1) Negative allosteric modulation of recombinant human D2L receptor expressed in Flp-In CHO cells assessed as inhibition of dopamine-induced reduction in forskolin stimulated cAMP accumulation by measuring equilibrium dissociation constant preincubated for 30 mins followed by forskolin stimulation and measured after 30 mins by BRET assay; format: functional, cell-based
T1 sequence (P14416 whole entry): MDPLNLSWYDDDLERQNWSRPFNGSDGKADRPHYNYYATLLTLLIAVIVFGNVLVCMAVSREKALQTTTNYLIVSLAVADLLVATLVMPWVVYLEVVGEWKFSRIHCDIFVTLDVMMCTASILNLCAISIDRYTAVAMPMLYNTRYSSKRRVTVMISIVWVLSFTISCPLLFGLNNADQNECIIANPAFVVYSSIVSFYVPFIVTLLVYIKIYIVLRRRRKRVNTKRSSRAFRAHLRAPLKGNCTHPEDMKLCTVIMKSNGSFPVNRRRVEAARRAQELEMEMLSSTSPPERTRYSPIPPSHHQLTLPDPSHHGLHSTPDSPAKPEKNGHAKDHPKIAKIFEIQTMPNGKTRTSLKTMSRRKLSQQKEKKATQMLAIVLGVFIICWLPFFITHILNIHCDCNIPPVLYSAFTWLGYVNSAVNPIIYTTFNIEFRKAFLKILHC

[2] = target: T1, D(2) dopamine receptor; test: as §1, with “intrinsic efficacy of the modulator” for “equilibrium dissociation constant”; format: functional, cell-based
[3] = target: T1, D(2) dopamine receptor; test: as §1, with “modulation of dopamine efficacy” for “equilibrium dissociation constant”; format: functional, cell-based
[4] = target: T1, D(2) dopamine receptor; test: as §1, with “net cooperativity factor” for “equilibrium dissociation constant”; format: functional, cell-based
[5] = tested on: CHO; test: Modulation of dopamine-induced forskolin stimulated cAMP accumilation in hamster FlpIn CHO cells assessed as BRET signal preincubated for 30 mins followed by forskolin stimulation and measured after 30 mins by BRET assay relative to control; format: cell-based; conditions: cricetinae, 0.5 h
In short: (§2)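 Wild-type FlpIn CHO cells lacking D2R, transfected with CAMYEL cAMP BRET biosensor. Compounds at 1-100 μM plus dopamine 10 μM added 30 min before stimulation, with or without 10 μM forskolin (final). Coelenterazine-h 5 μM final. BRET ratio 535/475 nm read 30 min after stimulation.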

[6] = tested on: CHO; test: Modulation of dopamine-induced forskolin stimulated cAMP accumilation in hamster FlpIn CHO cells assessed as BRET signal at 100 uM preincubated for 30 mins followed by forskolin stimulation and measured after 30 mins by BRET assay relative to control; format: cell-based, Cricetinae; conditions: Cricetulus griseus, 0.5 h, read-out: Activity; in short: as §2
[7] = target: T1, D(2) dopamine receptor; test: as §1, with “constant up to 100 uM” for “constant”; format: functional, cell-based
[8] = target: T1, D(2) dopamine receptor; test: Competitive antagonist activity at recombinant human D2L receptor expressed in Flp-In CHO cells assessed as inhibition of dopamine-induced reduction in forskolin stimulated cAMP accumulation preincubated for 30 mins followed by forskolin stimulation and measured after 30 mins by BRET assay; format: functional, cell-based; conditions: read-out: pA2 (converted)

Row | Structure (SMILES) | Kb [1] | pKb [1] | log(activity) [2] | Efficacy [3] | log(activity) [3] | Activity index [4] | log(activity) [4] | Activity [5] | activity at 100 µM [6] | Activity [7] | Intrinsic activity [2] | Kb [8]
1 | c1nc(NC2CC2)c2c3c(sc2n1)CCCC3 | 0.88 µM | 6.05 | 0 | 0.03 | -1.48 | – | – | – | – | – | – | –
2 | CCN(CC)c1ncnc2sc(C)c(C)c12 | 19.5 µM | 4.71 | 0 | – | 0 | 0.24 | -0.61 | – | – | – | – | –
3 | CCN(CC)c1ncnc2sccc12 | – | 5.31 | 0 | 0.13 | -0.89 | – | – | – | – | – | – | –
4 | c1nc(N2CCCC2)c2c3c(sc2n1)CCCC3 | 4.23 µM | 5.37 | 0 | 0.17 | -0.76 | – | – | – | – | – | – | –
5 | c1nc(NC2CC2)c2ccsc2n1 | 21.4 µM | 4.67 | -3 | – | 0 | 0.22 | -0.65 | – | – | – | – | –
6 | c1nc(N2CCCCC2)c2c3c(sc2n1)CCCC3 | 59.3 µM | 4.23 | 0 | – | 0 | – | – | Dose-dependent effect | 26% | – | – | –
7 | c1nc(N2CCOCC2)c2c3c(sc2n1)CCCC3 | – | 3.9 | 0 | – | 0 | 1.66 | -0.22 | – | – | – | – | –
8 | CCN(CC)c1ncnc2sc3c(c12)CCCCCC3 | 14.5 µM | 4.84 | 0 | – | -3 | – | – | – | 28% | – | – | –
9 | CCN(CC)c1ncnc2scc(-c3ccccc3)c12 | 60 µM | 4.22 | -3 | – | 0 | 0.27 | -0.57 | – | – | – | – | –
10 | Cc1sc2ncnc(NC3CCC3)c2c1C | 2.88 µM | 5.54 | – | 0.13 | -0.9 | – | – | – | – | – | – | –
11 | CCN(CC)c1ncnc2sc3c(c12)CCC3 | 0.74 µM | 6.13 | 0 | 0.14 | -0.85 | – | – | – | – | – | – | –
12 | CCN(CC)c1ncnc2sc(-c3ccccc3)cc12 | 0.9 µM | 6.04 | 0 | – | -3 | – | – | – | – | – | – | –
13 | CCN(CC)c1ncnc2sc3c(c12)CCCCC3 | – | – | – | – | – | – | – | – | – | inactive | – | –
14 | c1nc(NC2CCCCC2)c2c3c(sc2n1)CCCC3 | – | – | – | – | – | – | – | – | – | inactive | – | –
15 | c1ccc(-c2cc3c(NC4CC4)ncnc3s2)cc1 | 6.35 µM | 5.92 | -0.22 | 0.43 | -0.37 | – | – | – | – | – | 0.6 | –
16 | c1nc(N2CCNCC2)c2c3c(sc2n1)CCCC3 | 20 µM | 4.7 | -3 | – | 0 | – | – | – | – | – | – | 21.4 µM
17 | c1nc(NC2CCC2)c2ccsc2n1 | 7.38 µM | 5.13 | 0 | – | 0 | 0.48 | -0.32 | – | – | – | – | –
18 | c1nc(NC2CCC2)c2c3c(sc2n1)CCCCC3 | 0.91 µM | 6.04 | 0 | 0.06 | -1.22 | – | – | – | – | – | – | –
19 | c1nc(NC2CC2)c2c3c(sc2n1)CCCCCC3 | 0.53 µM | 6.27 | 0 | 0.1 | -1 | – | – | – | – | – | – | –

Row | Structure (SMILES) | Kb [1] | pKb [1] | log(activity) [2] | Efficacy [3] | log(activity) [3] | Activity index [4] | log(activity) [4] | Activity [5] | activity at 100 µM [6] | Activity [7] | Intrinsic activity [2] | Kb [8]
20 | c1ccc(-c2cc3c(NC4CCC4)ncnc3s2)cc1 | 4.5 µM | 5.35 | 0 | – | 0 | 0.28 | -0.55 | – | – | – | – | –
21 | c1ccc(-c2csc3ncnc(NC4CC4)c23)cc1 | 1.93 µM | 5.72 | -3 | – | 0 | 0.32 | -0.47 | – | – | – | – | –
22 | CC(C)(C)Nc1ncnc2sc3c(c12)CCCC3 | 92.5 µM | 4.03 | 0 | – | 0 | 0.91 | -0.04 | – | – | – | – | –
23 | c1nc(NC2CC2)c2cc(C3CCCCC3)sc2n1 | – | – | – | – | – | – | – | – | – | inactive | – | –
24 | c1nc(NC2CCC2)c2c3c(sc2n1)CCCCCC3 | 3.98 µM | 5.4 | 0 | 0.26 | -0.58 | – | – | – | – | – | – | –
25 | c1nc(NC2CCC2)c2c3c(sc2n1)CCC3 | – | 3.99 | 0 | – | 0 | 0.57 | -0.25 | – | – | – | – | –
26 | CCN(CC)c1ncnc2scc(C3CCCCC3)c12 | – | – | – | – | – | – | – | – | – | inactive | – | –
27 | Cc1sc2ncnc(NC3CC3)c2c1C | – | – | – | – | – | – | – | – | – | inactive | – | –
28 | c1nc(NC2CCC2)c2c(C3CCCCC3)csc2n1 | 2.92 µM | 5.53 | 0 | 0.03 | -1.55 | – | – | – | – | – | – | –
29 | c1ccc(-c2csc3ncnc(NC4CCC4)c23)cc1 | – | 3.89 | -3 | – | 0 | 0.39 | -0.41 | – | – | – | – | –
30 | c1nc(NC2CC2)c2c3c(sc2n1)CCCCC3 | 2.96 µM | 5.53 | 0 | 0.05 | -1.3 | – | – | – | – | – | – | –
31 | c1nc(NC2CCC2)c2c3c(sc2n1)CCCC3 | 0.57 µM | 6.25 | -0.72 | 0.22 | -0.65 | – | – | – | – | – | 0.19 | –
32 | CCN(CC)c1ncnc2sc(C3CCCCC3)cc12 | – | – | – | – | – | – | – | – | – | inactive | – | –
33 | c1nc(NCC2CC2)c2c3c(sc2n1)CCCC3 | 1.19 µM | 5.92 | -0.06 | 0.29 | -0.54 | – | – | – | – | – | 0.86 | –
34 | c1ccc(Nc2ncnc3sc4c(c23)CCCC4)cc1 | – | – | – | – | – | – | – | – | – | inactive | – | –
35 | c1nc(NC2CC2)c2c3c(sc2n1)CCC3 | 6.01 µM | 5.22 | -0.13 | 0.28 | -0.55 | – | – | – | – | – | 0.75 | –
36 | c1nc(NC2CCC2)c2cc(C3CCCCC3)sc2n1 | – | – | – | – | – | – | – | – | – | inactive | – | –
37 | c1nc(NC2CC2)c2c(C3CCCCC3)csc2n1 | 11.6 µM | 4.93 | 0 | 0.09 | -1.04 | – | – | – | – | – | – | –
38 | CCN(CC)c1ncnc2sc3c(c12)CCCC3 | – | 5.72 | 0 | – | -3 | – | -3 | – | – | – | – | –
